An excerpt weighted towards active compounds, which were near 2.3% of everything screened.
NPY2 pot ag = potentiates or activates human NPY-Y2 receptor; P49146; cells expressing NPY-Y2, potentiator/agonist read-out; activation, % at 3.6 µM; 220,000 tested, 0.45% active; AID 1359; in the data active means activation above about 27%;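 further: cells stimulated with NPY near EC25 plus isoproterenol at EC100; 0% = vehicle plus submaximal agonist and 100% = vehicle plus saturating agonist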
Target sequence (P49146 whole entry, looked up): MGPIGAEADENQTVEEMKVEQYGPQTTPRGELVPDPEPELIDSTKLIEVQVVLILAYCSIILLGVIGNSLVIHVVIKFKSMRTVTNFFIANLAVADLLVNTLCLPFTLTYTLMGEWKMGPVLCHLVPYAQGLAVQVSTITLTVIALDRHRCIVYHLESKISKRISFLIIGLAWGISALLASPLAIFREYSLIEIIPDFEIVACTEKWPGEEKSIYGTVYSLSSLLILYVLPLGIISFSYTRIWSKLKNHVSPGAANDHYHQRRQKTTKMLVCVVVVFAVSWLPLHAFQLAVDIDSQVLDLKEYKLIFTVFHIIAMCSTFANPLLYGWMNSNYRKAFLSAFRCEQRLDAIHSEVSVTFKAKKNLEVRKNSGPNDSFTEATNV
m-calpain inh = blocks pig calpain II enzyme activity | purified calpain II, fluorogenic peptide substrate, 30 min | inhibition, % at 16 µM | 220,000 tested, 0.37% active | AID 1236;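 active means inhibition above about 50%, limit read from the data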
NPY-Y1 PAM-ag = potentiators or agonists of human neuropeptide Y receptor Y1. AID 1304. activation, % at 3.6 µM. 220,000 tested, 0.37% active. NPY-Y1 expressing cells, potentiator/agonist activation. P25929; in the data active means activation above about 33%, passing the limit was not always enough;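 further: cells stimulated with NPY at EC10 then isoproterenol at EC100; 0% = low agonist plus stimulus and 100% = saturating agonist plus stimulus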
NPY-Y1 antag = NPY-Y1 (human) receptor antagonism. 200,000 tested, 1% active. inhibition, % at 3.6 µM. HEK293-CNG Y1 cells, membrane potential fluorescence; NPY at EC95, then isoproterenol. P25929. AID 1040;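 active means inhibition above the campaign mean inhibition of all tested compounds plus 3 SD, cut at about 20% in these data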;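 further: 0% = DMSO wells given NPY plus isoproterenol and 100% = isoproterenol alone without NPY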
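Benchmarks – high control isoproterenol alone, low control NPY with isoproterenol · Material – HEK293 Y1/CNG channel cell line · Times – dye 3 h, compound 60 min room temperature, stimulation 45 min · Probe or stimulus – NPY (25 nM), isoproterenol (1 µM), Ro 20-1724 (25 µM) · Evaluation – % inhibition of NPY effect · Signal – fluorescence, membrane potential probe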
NPY Y2 blocker = antagonists of human neuropeptide Y receptor Y2; NPY-Y2 expressing cells, antagonist mode; inhibition, % at 2.7 µM; 140,000 tested, 0.99% active; P49146; in the data active means inhibition above about 17%;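 further: 0% = vehicle with agonist challenge and 100% = reference antagonist with challenge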
TbHK1 inh = T. brucei hexokinase 1 inhibition | recombinant TbHK1, G6PDH-coupled NADH A340 | inhibition, % at 10 µM | 220,000 tested, 0.11% active | AID 1430;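 active means inhibition of 50% or more in the single-dose primary screen; inactive means inhibition below 50%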
* marks the source's active call; other numbers are inactive results; x = no result shown.

SMILES | NPY2 pot ag | m-calpain inh | NPY-Y1 PAM-ag | NPY-Y1 antag | NPY Y2 blocker | TbHK1 inh
CC(C)NCC(O)COc1ccc(CCOCC2CC2)cc1 (configuration not stated) | 91.6* | 15.2 | 96.3* | -11.7 | 0.9 | 0.2
O=C(COC(=O)C1=COCCO1)NCc1ccc(Cl)cc1 | 4.3 | -18.5 | 18.6 | 5.2 | x | -2.2
COc1ccc(CN(C(=O)c2nsc(Cl)c2Cl)C(C(=O)NC2CCCC2)c2ccc(C)cc2)cc1 (configuration not stated) | -17.1 | 20.4 | -51.1 | 43.9* | 22.8* | 17.2
FC(F)(F)c1cccc(NC(=S)NNC(=S)Nc2ccc(Cl)cc2)c1 | 44.8* | 5.1 | 73.8* | x | x | -0.8
CN(c1ccccc1C(=O)NC1CCCCC1)S(=O)(=O)c1ccccc1 | -16.5 | -22.6 | -5.1 | 20.2* | x | -12.6
Cc1ccc(C)c(CSc2nnc(-c3cccs3)n2Cc2ccco2)c1 | -4.0 | 22.9 | 2.5 | 52.6* | 24.2* | 1.0
N=c1n(CCO)c2ccccc2n1Cc1ccc(Cl)cc1 | -19.9 | -7.6 | -27.1 | 11.1 | 5.9 | 1.0
O=C1NC(c2ccccc2OC(F)F)Oc2ccccc21 (configuration not stated) | 56.5* | -20.0 | 46.1* | -5.6 | x | 1.5
O=C1NC(=O)C(CC(=O)N(Cc2ccco2)C2(C(=O)NC3CCCC3)CCCCC2)N1 (configuration not stated) | 9.3 | -10.4 | -20.1 | 1.2 | 6.5 | -4.0
N#CC1=C(N)NC(SCc2ccc(Cl)cc2)=C(C#N)C12CCCCC2 | 16.1 | 64.3* | 29.2 | -8.9 | -3.8 | -0.5
O=C(COc1ccc(Br)cc1)Nc1ccc([N+](=O)[O-])cn1 | -1.3 | -8.5 | -17.0 | 20.9* | 12.4 | -1.3
CCCn1c2c(c(=N)c3c1CCC3)CCC2 | -23.9 | 11.2 | -14.1 | x | x | -7.4
COc1ccc2c(c1)C(C)CC(C)(C)N2C(=O)CSc1nc2ccccc2s1 (configuration not stated) | -5.4 | 48.9 | -26.0 | 35.1* | 28.6* | 11.6
CC(C)CCNC(=O)CCSCCC(=O)NCCC(C)C | 2.9 | -9.6 | -3.1 | 5.0 | 0.4 | -1.3
COc1ccccc1CN(C(=O)Cc1cccs1)C(C(=O)NC1CCCC1)c1ccncc1 (configuration not stated) | -20.1 | 7.2 | -29.7 | 44.8* | 18.8* | 0.7
NS(=O)(=O)c1ccc(CCNCc2cc(Br)ccc2OCc2ccccc2F)cc1 | -39.1 | 52.6* | -26.8 | 18.6 | x | 12.0
COc1ccccc1C(=O)NN=C1CCN(Cc2ccccc2)CC1 | -4.7 | 15.9 | 1.8 | 4.5 | -1.2 | 4.5
COc1ccc(C(=O)C2CC2c2ccc3c(c2)OCO3)cc1 (configuration not stated) | -8.2 | 1.1 | -31.5 | 8.3 | x | 2.7
Cc1cccc(OCCn2c(NC(=O)c3ccco3)nc3ccccc32)c1 | -53.4 | -9.3 | -106.7 | 33.5* | 37.0* | -5.1
O=S(=O)(Nc1nc2ccccc2nc1N1CCN(c2ccccc2)CC1)c1ccc(F)cc1 | 11.0 | -5.5 | 10.1 | -2.6 | 2.8 | -14.1
CCOC(=O)c1nc(Nc2cc(C)cc(C)c2)c2ccccc2n1 | -14.5 | 6.5 | -12.0 | 5.8 | x | -8.6
CCN(CC)S(=O)(=O)c1ccc(C)c(NC(=O)c2cc(C)oc2C)c1 | -5.5 | -15.6 | 14.7 | 20.3* | x | 2.1
Cc1nc(CSc2nc3[nH]ncc3c(=O)n2-c2ccccc2)cs1 | -11.3 | 25.3 | -4.3 | 2.5 | 4.8 | 1.5
CC(C)N(Cc1nc(-c2ccccc2)no1)C(=O)CN1C(=O)c2ccccc2C1=O | 1.5 | 17.0 | -14.5 | -2.1 | 2.2 | 4.3
CC1=C/C(=N\NC(=S)Nc2cccnc2)CC(C)(C)C1 | 6.3 | 24.1 | 2.0 | -2.3 | x | 5.5
SMILES | NPY2 pot ag | m-calpain inh | NPY-Y1 PAM-ag | NPY-Y1 antag | NPY Y2 blocker | TbHK1 inh
CCN(CC)C(=O)c1sc(NC(=O)c2ccc(OC)c([N+](=O)[O-])c2)c(C#N)c1C | 7.7 | 23.0 | 1.1 | -0.5 | 8.2 | -25.1
COC(=O)Nc1nc(-c2ccccc2)c(C(=O)c2ccc(Cl)cc2)s1 | -23.6 | 18.1 | -12.6 | 6.0 | 5.9 | -11.8
CN1COc2ccc3ccccc3c2C1 | 8.8 | -11.1 | 4.0 | 0.1 | x | 0.0
Cc1cccc(OCCn2c(-c3ccco3)nc3ccccc32)c1 | -11.3 | 5.1 | -49.7 | 26.2* | 20.3* | 6.6
Cc1c(C(=O)NCc2ccc3c(c2)OCO3)cccc1[N+](=O)[O-] | 0.8 | -2.5 | -11.2 | 0.9 | 2.2 | -4.9
CCCn1c(SCC(=O)N2CCN(c3ccccc3)CC2)nc2ccccc2c1=O | -22.6 | 15.8 | -28.3 | 21.5* | 19.4* | -6.0
Cc1cc(C)n(-c2nc(SCC(=O)O)c3c4c(sc3n2)COC(C)(C)C4)n1 | -1.7 | -25.1 | -6.8 | x | x | -11.9
O=C(Nc1cccc2oc(=O)ccc12)c1ccc([N+](=O)[O-])cc1[N+](=O)[O-] | -2.9 | 63.5* | -22.0 | -2.0 | 4.2 | -9.7
CC(=N[C@@H]1CCCC[C@H]1N=C(C)c1ccccc1O)c1ccccc1O | 3.4 | -2.2 | -14.0 | -1.0 | 1.1 | -4.3
CCCCNC(=O)c1ccccc1C(=O)NCCCC | 1.0 | 91.4* | 4.2 | -5.0 | 4.9 | -0.6
COc1cc([N+](=O)[O-])cc(/C=N/NC(=O)CC#N)c1O | -3.9 | 24.2 | -22.3 | -2.1 | x | 0.7
CCN1/C(=C/c2cc[n+](CCCS(=O)(=O)[O-])c3ccccc23)Sc2ccccc21 | -4.3 | 12.0 | -12.8 | 1.3 | x | 7.9
CN(c1ccc(OCC(=O)OCC(=O)NCc2ccco2)cc1)S(=O)(=O)c1ccc2ccccc2c1 | -0.5 | -1.5 | -1.4 | -0.8 | x | -6.7
COCCCNC(=O)C1CCC(CNS(=O)(=O)c2ccc(Cl)cc2)CC1 (configuration not stated) | -3.7 | -3.1 | 13.8 | -1.2 | x | -4.7
CCOc1cc(/C=N\NC(=O)CN2CCOCC2)ccc1OCc1ccc(F)cc1 | -7.7 | 2.7 | -10.6 | -3.6 | -0.1 | -7.4
O=C(COc1ccc(C(=S)N2CCC(Cc3ccccc3)CC2)cc1)N1CCOCC1 | -21.9 | -23.5 | 1.7 | -6.0 | x | -8.0
CCCCCOCC1CC(C/C(C)=N/NC(N)=S)C(=O)O1 (configuration not stated) | 11.2 | 21.7 | -9.3 | 3.5 | 1.7 | -0.7
O=C(Nc1ccc(F)cc1)c1nn(-c2ccccc2)c(=O)cc1Cl | 53.1* | 6.8 | 63.1* | -11.0 | x | -6.7
COc1ccc2cc(C(=O)N3CCCCCC3)sc(=O)c2c1OC | -4.5 | 59.6* | -15.1 | -6.6 | -0.2 | -7.0
C=CC[n+]1ccc(/C=C2\C=Cc3cc(C)ccc3N2CC)c2ccccc21 | 31.4* | 17.6 | 26.6 | 7.8 | x | -6.0
CC(C)NCC(O)COc1ccc(Br)cc1 (configuration not stated) | 53.7* | 20.0 | 74.7* | -8.5 | x | 0.3
CCCc1nn(C)c(C(N)=O)c1[N+](=O)[O-] | 12.7 | -17.3 | 19.2 | -3.6 | x | 1.6
Cn1nc(C(F)(F)F)c2cc(NC(=O)OCc3ccc(F)cc3)sc21 | -20.5 | 89.5* | -1.9 | -0.8 | 0.8 | 2.4
COc1ccc(S(=O)(=O)N2CCCN(CC(=O)Nc3ccc(OC)c(Cl)c3)CC2)cc1 | -21.5 | 22.6 | -46.3 | 38.5* | 18.1* | 1.0
Cc1ccc(/C=C/C(=O)OCc2nc(N)nc(Nc3ccccc3C)n2)o1 | -30.4 | 1.0 | -21.6 | 18.0 | x | -20.5
CCNC(=O)c1c(NC(=O)c2cc(-c3cc(C)ccc3O)n[nH]2)sc2c1CCCC2 | -11.3 | -100.3 | -10.5 | -1.7 | -0.7 | -13.7

Source: PubChem BioAssay
